For one compound, Time of half inactivation and Control results are on record in ChEMBL document CHEMBL1121710, “alpha-Ethynyl and alpha-vinyl analogues of ornithine as enzyme-activated inhibitors of mammalian ornithine decarboxylase” (J Med Chem, 1981).

Assay [1] has as its target T1, Ornithine decarboxylase (Rattus norvegicus) (UniProt P09057).
T1 sequence (whole entry): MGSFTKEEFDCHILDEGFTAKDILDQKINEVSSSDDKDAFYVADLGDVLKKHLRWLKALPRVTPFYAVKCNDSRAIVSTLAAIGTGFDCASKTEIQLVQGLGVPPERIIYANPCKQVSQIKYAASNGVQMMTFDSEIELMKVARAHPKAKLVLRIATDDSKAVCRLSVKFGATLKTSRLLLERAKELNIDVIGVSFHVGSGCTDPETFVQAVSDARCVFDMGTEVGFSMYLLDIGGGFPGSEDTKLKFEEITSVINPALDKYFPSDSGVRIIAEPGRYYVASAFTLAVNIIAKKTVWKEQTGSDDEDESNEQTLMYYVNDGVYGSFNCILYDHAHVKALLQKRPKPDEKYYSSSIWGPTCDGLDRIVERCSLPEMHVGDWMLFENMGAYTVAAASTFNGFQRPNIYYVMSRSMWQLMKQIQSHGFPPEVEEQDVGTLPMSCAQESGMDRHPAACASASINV
Description: Effect on the time of half-inactivation of ornithine decarboxylase in the presence of 10 uM concentration + 1 mM L-2-methylornithine. The class given is functional. The procedure, abridged:
(§1)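 Rat liver ODC from thioacetamide-treated rats (150 mg/kg, 18 h before sacrifice), purified about tenfold by acid treatment at pH 4.6. Enzyme preincubated at 37 °C in 30 mM sodium phosphate pH 7.1 with 5 mM dithiothreitol, 0.1 mM pyridoxal phosphate, inhibitor and 1 mM effector where listed. Half-inactivation time derived from pseudo-first-order loss.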

For assay [2], the target named is T1, Ornithine decarboxylase (Rattus norvegicus). Description: Effect on the time of half-inactivation of ornithine decarboxylase at 10 uM concentration. The class given is functional. The procedure, abridged:
as §1

The target is the same in assay [3]. Description: Effect on the time of half-inactivation of ornithine decarboxylase in the presence of 10 uM concentration + 1 mM D-2-methylornithine. The class given is functional. In outline: as §1
For assay [4] the target is unchanged. The assay can be described thus: Effect on the time of half-inactivation of ornithine decarboxylase in the presence of 10 uM concentration + 1 mM L-ornithine. Format: functional. In outline:
as §1

Assay [5] has the same target. Description: The compound was tested for the inhibitory activity against L-orinithine carboxylase inventral prostate of the rat at dose 100 mg/kg, ip). Format: functional, organism-based. Further details: dose 100 mg/kg; scale not given: the % may be the effect or the level left. The following applies: Prostate gland. In outline: (§2)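 Male Sprague–Dawley rats (200–220 g), fed ad libitum, 12 h light/dark. Single ip dose in 0.9% saline; saline-injected controls. Killed by decapitation 5 h later at a fixed time of day. Ventral prostate, testis and thymus homogenized; ODC activity measured as CO2 release and expressed as % of control. Mean ± SEM of five animals; Student's t test.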

The target is the same in assay [6]. The assay can be described thus: The compound was tested for the inhibitory activity against L-orinithine carboxylase in rat testis. dose 200 mg/kg, ip). Format: functional, organism-based. Also noted: dose 200 mg/kg; scale not given: the % may be the effect or the level left. The note with it: at 200 mg/kg. The procedure, abridged:
as §2

For assay [7] the target is unchanged. Description: The compound was tested for the inhibitory activity against L-orinithine carboxylase in ventral prostate of the rat at dose 25 mg/kg, ip). The class given is functional, organism-based. Also noted: dose 25 mg/kg; scale not given: the % may be the effect or the level left. The following applies: Prostate gland. The procedure, abridged: as §2
Assay [8] shares this target. Description: The compound was tested for the inhibitory activity against L-orinithine carboxylase in ventral prostate of the rat dose 200 mg/kg, ip). The class given is functional, organism-based. Also noted: dose 200 mg/kg; scale not given: the % may be the effect or the level left. The following applies: Prostate gland; at 200 mg/kg. The procedure, abridged: as §2

Assay [9] has the same target. The assay can be described thus: The compound was tested for the inhibitory activity against L-orinithine carboxylase in ventral prostate of the rat at dose 12.5 mg/kg, ip). The class given is functional, organism-based. Also noted: dose 12.5 mg/kg; scale not given: the % may be the effect or the level left. The note with it: Prostate gland. In outline:
as §2

The target is the same in assay [10]. Description: The compound was tested for the inhibitory activity against L-orinithine carboxylase in ventral prostate of the rat at dose 50 mg/kg, ip). Also noted: dose 50 mg/kg; scale not given: the % may be the effect or the level left. The class given is functional, organism-based. The following applies: Prostate gland. In outline:
as §2

Assay [11] shares this target. Description: The compound was tested for the inhibitory activity against L-orinithine carboxylase in rat thymus. dose 200 mg/kg, ip). The note with it: at 200 mg/kg. Also noted: dose 200 mg/kg; scale not given: the % may be the effect or the level left. Format: functional, organism-based. The procedure, abridged:
as §2

Molecules are shown by their SMILES.

In the case of `C#CC(N)(CCCN)C(=O)O` (stereo unspecified), the Time of half inactivation in assay [1] was determined as 270 min; in [2], 18 min; in [3], 26 min; in assay [4], 81 min. Further, the Control in assay [5] is 19%; in assay [6], 80%; in assay [7], 56%; in assay [8] it was 18%; in assay [9], 59%; in [10], 40%. Moreover, the Control in assay [11] was found to be 54%.
